Consider two compounds from ChEMBL document CHEMBL3526048, “In vitro metabolism of rivoglitazone, a novel peroxisome proliferator-activated receptor γ agonist, in rat, monkey, and human liver microsomes and freshly isolated hepatocytes” (Drug Metab Dispos, 2011).

The nature of data set [1]: Drug metabolism in rat hepatocytes assessed as formation of 2-((4-((2,4-dioxothiazolidin-5-yl)methyl)phenoxy)methyl)-1-methyl-1H-benzo[d]imidazol-6-yl hydrogen sulfate at 30 uM after 3 hrs by radio-HPLC/LC-MS/MS analysis. The format is ADME, cell-based, Hepatocyte.
Data set [2] deals with T1, UDP-glucuronosyltransferase 2B17 (Homo sapiens, UniProt O75795).
T1 sequence (O75795 whole entry): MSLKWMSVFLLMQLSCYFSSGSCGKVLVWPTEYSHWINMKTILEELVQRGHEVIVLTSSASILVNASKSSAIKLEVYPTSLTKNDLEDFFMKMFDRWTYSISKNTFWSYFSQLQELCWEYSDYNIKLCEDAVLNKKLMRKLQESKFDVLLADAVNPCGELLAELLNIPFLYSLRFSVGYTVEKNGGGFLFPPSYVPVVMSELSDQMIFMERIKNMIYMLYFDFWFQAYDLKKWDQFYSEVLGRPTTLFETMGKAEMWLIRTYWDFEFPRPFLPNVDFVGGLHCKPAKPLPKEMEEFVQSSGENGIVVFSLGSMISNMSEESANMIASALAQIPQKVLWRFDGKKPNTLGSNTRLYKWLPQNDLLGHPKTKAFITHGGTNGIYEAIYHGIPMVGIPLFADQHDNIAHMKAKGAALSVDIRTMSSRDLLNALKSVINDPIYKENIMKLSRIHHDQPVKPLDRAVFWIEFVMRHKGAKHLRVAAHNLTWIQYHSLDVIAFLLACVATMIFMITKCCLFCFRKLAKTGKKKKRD
Kind of data set: Activity of human UGT2B17 expressed in microsomes isolated from baculovirus infected insect cell assessed as enzyme-mediated (2S,3S,4S,5R,6R)-6-((1-carboxy-2-(4-((6-methoxy-1-methyl-1H-benzo[d]imidazol-2-yl)methoxy)phenyl)ethylthio)carbonylamino)-3,4,5-trihydroxytetrahydro-2H-pyran-2-carboxylic acid formation at 20 uM after 4 hrs by radio-HPLC/LC-MS/MS analysis in presence of UDPGA. The format is ADME.

Another data set addresses Cytochrome P450 2D6 (Homo sapiens, UniProt P10635). Kind of data set: Activity of human CYP2D6 expressed in microsomes isolated from baculovirus infected insect cell assessed as enzyme-mediated 3-(4-((6-methoxy-1-methyl-1H-benzo[d]imidazol-2-yl)methoxy)phenyl)-2-(methylsulfonyl)propanamide formation at 20 uM after 2 hrs by radio-HPLC/LC-MS/MS analysis in presence of NADPH-generating system/SAM. In kind it is ADME.

The target of the next data set is T2, Cytochrome P450 1A2 (Homo sapiens, UniProt P05177).
T2 sequence (P05177 whole entry): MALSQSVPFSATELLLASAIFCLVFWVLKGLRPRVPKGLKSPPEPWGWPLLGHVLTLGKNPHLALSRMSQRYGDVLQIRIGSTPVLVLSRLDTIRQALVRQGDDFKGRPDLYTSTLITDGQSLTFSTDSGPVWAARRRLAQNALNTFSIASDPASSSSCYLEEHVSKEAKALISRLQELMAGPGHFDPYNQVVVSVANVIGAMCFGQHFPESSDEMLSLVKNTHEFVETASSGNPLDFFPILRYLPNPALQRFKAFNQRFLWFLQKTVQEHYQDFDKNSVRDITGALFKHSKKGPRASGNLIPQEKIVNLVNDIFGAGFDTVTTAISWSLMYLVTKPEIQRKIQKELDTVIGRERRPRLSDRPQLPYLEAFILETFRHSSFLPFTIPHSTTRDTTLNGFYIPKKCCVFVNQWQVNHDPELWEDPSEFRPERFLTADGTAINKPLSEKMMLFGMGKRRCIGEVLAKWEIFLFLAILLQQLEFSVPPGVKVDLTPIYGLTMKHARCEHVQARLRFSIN
Put plainly: Activity of human CYP1A2 expressed in microsomes isolated from baculovirus infected insect cell assessed as enzyme-mediated 2-mercapto-3-(4-((6-methoxy-1-methyl-1H-benzo[d]imidazol-2-yl)methoxy)phenyl)propanoic acid formation at 20 uM after 2 hrs by radio-HPLC/LC-MS/MS analysis in presence of NADPH-generating system. In kind it is ADME. In outline:
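Baculovirus/insect-cell microsomes expressing single human CYPs, 1 mg/ml protein, with 50 mM potassium phosphate (pH 7.4) or 100 mM Tris-HCl (pH 7.5). NADPH-generating system: 2 mM NADP⁺, 20 mM glucose 6-phosphate, 2 units/ml G6PDH, 10 mM MgCl₂. [¹⁴C]rivoglitazone at 20 μM, 2 h at 37°C with shaking. Control used insect-cell control supersomes. Stopped with acetonitrile; supernatant concentrated under nitrogen; metabolites analysed by radio-HPLC, LC-MS and LC-MS/MS.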

Data set [3] deals with T3, UDP-glucuronosyltransferase 1A3 (Homo sapiens, UniProt P35503).
T3 sequence (P35503 whole entry): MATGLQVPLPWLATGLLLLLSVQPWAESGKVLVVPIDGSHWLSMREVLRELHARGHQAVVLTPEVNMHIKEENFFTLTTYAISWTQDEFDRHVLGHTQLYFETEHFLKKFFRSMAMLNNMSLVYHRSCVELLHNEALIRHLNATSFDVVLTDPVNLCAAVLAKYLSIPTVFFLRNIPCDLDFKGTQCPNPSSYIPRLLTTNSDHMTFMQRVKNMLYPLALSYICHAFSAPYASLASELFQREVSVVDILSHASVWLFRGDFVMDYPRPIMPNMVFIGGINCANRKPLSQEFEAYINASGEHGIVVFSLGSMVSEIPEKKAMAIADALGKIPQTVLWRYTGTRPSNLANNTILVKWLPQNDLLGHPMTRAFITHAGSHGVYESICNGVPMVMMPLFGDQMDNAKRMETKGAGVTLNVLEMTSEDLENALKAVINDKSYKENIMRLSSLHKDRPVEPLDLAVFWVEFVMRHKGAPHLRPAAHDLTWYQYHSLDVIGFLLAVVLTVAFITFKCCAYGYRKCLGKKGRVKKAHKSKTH
Kind of data set: Activity of human UGT1A3 expressed in microsomes isolated from baculovirus infected insect cell assessed as enzyme-mediated (2S,3S,4S,5R,6R)-6-((1-carboxy-2-(4-((6-methoxy-1-methyl-1H-benzo[d]imidazol-2-yl)methoxy)phenyl)ethylthio)carbonylamino)-3,4,5-trihydroxytetrahydro-2H-pyran-2-carboxylic acid formation at 20 uM after 4 hrs by radio-HPLC/LC-MS/MS analysis in presence of NADPH-generating system/SAM. The format is ADME.

The next data set concerns the target Cytochrome P450 2C9 (Homo sapiens, UniProt P11712). Kind of data set: Activity of human CYP2C9 expressed in microsomes isolated from baculovirus infected insect cell assessed as enzyme-mediated compound formation treated with [14C]-rivoglitazone at 20 uM after 2 hrs by radio-HPLC/LC-MS/MS analysis in presence of NADPH-generating system. In kind it is ADME. In outline:
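Baculovirus-insect-cell microsomes expressing the human CYP (1 mg/ml protein) were incubated with [14C]rivoglitazone (20 μM) in 50 mM potassium phosphate (pH 7.4) or 100 mM Tris-HCl (pH 7.5) with an NADPH-generating system (2 mM NADP+, 20 mM glucose 6-phosphate, 2 units/ml G6PDH, 10 mM MgCl2) for 2 h at 37°C. Insect-cell control supersomes served as the control. Reactions were stopped with acetonitrile, and the concentrated supernatants were analysed by radio-HPLC, LC-MS and LC-MS/MS.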

Sequence of Cytochrome P450 2C9 (P11712 whole entry): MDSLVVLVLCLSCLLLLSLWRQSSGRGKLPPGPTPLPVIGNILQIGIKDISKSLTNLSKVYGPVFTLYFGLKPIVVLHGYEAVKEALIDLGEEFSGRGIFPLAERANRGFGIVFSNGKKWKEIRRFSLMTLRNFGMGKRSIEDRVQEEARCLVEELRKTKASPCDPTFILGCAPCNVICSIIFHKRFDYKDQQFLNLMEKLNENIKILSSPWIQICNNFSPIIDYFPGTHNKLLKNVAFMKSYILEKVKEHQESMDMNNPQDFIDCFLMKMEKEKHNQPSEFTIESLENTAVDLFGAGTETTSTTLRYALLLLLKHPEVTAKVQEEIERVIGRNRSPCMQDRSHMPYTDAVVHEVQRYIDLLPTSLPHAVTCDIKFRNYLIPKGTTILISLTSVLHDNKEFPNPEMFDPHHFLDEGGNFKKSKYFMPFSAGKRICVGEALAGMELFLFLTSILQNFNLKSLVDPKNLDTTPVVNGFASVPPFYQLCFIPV
Sequence of Cytochrome P450 2D6 (P10635 whole entry): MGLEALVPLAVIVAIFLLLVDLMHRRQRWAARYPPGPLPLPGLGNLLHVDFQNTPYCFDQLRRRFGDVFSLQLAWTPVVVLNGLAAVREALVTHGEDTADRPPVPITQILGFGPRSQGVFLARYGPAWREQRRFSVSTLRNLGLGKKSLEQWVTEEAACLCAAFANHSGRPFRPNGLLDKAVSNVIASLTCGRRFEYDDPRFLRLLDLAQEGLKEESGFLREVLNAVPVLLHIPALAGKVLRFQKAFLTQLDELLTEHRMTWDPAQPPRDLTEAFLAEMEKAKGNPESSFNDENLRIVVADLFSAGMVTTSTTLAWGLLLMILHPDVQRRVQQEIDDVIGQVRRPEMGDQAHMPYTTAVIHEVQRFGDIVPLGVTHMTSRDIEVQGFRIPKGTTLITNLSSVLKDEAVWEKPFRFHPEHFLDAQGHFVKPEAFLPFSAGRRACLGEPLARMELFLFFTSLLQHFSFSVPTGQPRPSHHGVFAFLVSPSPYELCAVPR

Consider `COc1ccc2nc(COc3ccc(C[14CH]4SC(=O)NC4=O)cc3)n(C)c2c1.Cl` (racemic), for which the Drug metabolism result in data set [1] is “metabolite_detected”; in data set [2], “metabolite_not_detected”; at Cytochrome P450 2D6, “metabolite_not_detected”; on Cytochrome P450 1A2, “metabolite_detected”; in data set [3] it was “metabolite_detected”.

Turning to `COc1ccc2nc(COc3ccc(CC(S)C(=O)O)cc3)n(C)c2c1` (stereo unspecified), the Drug metabolism entry at Cytochrome P450 2C9 is given as “metabolite_detected”.
